Laboratory results: ChEMBL document CHEMBL4219038, “1-Thiazol-2-yl-N-3-methyl-1H-pyrozole-5-carboxylic acid derivatives as antitumor agents” (Bioorg Med Chem Lett, 2017)
Converted amounts (≈) assume the structure as drawn. The source made the active and inactive calls. The rule behind the calls is not given here.

Experiments:
Jurkat = assay: Antiproliferative activity against human Jurkat cells; assay type: functional, cell-based
Daudi = assay: Antiproliferative activity against human Daudi cells; assay type: functional, cell-based
[1] = Antiproliferative activity against human TC71 cells; assay type: functional, cell-based; conditions: TC-71
HCT-116 [2] = assay: Antiproliferative activity against human HCT116 cells; assay type: functional, cell-based
A2780 = assay: Antiproliferative activity against human A2780 cells; assay type: functional, cell-based
[3] = Antiproliferative activity against human […] cells; assay type: functional, cell-based
MIA PaCa-2 = assay: Antiproliferative activity against human MIAPaCa2 cells; assay type: functional, cell-based
MCF7 = assay: Antiproliferative activity against human MCF7 cells; assay type: functional, cell-based
MCF-10A = assay: Antiproliferative activity against human MCF10A cells; assay type: cell-based
B cell = assay: Antiproliferative activity against human primary B cells; assay type: cell-based
HCT-116 [4] = assay: Induction of quiescence in human HCT116 cells by high content cell imaging studies; assay type: functional, cell-based
[5] = Kinetic solubility of the compound in PBS buffer at pH 7.4; assay type: physicochemical; conditions: read-out: Kinetic_solubility
Summary of the method: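 Kinetic solubility measured in PBS buffer, pH 7.4.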

[6] = Protein binding in human plasma; assay type: ADME, cell-free; conditions: read-out: PPB (converted)
[7] = Oral bioavailability in mouse; assay type: ADME, organism-based; conditions: in vivo
[8] = Initial plasma concentration in iv dosed mouse; assay type: ADME, organism-based
[9] = Clearance in iv dosed mouse; assay type: ADME, organism-based; conditions: in vivo
[10] = Volume of distribution at steady state in iv dosed mouse; assay type: ADME, organism-based; conditions: in vivo, read-out: Vdss
[11] = Cmax in mouse at 2.5 mg/kg; assay type: ADME, organism-based; parameters: dose 2.5 mg/kg; conditions: in vivo
[12] = Cmax in mouse at 50 mg/kg; assay type: ADME, organism-based; parameters: dose 50 mg/kg; conditions: in vivo
[13] = Cmax in mouse at 100 mg/kg; assay type: ADME, organism-based; parameters: dose 100 mg/kg; conditions: in vivo
[14] = AUC (0 to infinity) in mouse at 2.5 mg/kg; assay type: ADME, organism-based; parameters: dose 2.5 mg/kg, time infinity; conditions: in vivo
[15] = AUC (0 to infinity) in mouse at 10 mg/kg; assay type: ADME, organism-based; parameters: dose 10 mg/kg, time infinity; conditions: in vivo
[16] = AUC (0 to infinity) in mouse at 50 mg/kg; assay type: ADME, organism-based; parameters: dose 50 mg/kg, time infinity; conditions: in vivo
[17] = AUC (0 to infinity) in mouse at 100 mg/kg; assay type: ADME, organism-based; parameters: dose 100 mg/kg, time infinity; conditions: in vivo
[18] = MRT in mouse at 2.5 mg/kg, po; assay type: ADME, organism-based; conditions: in vivo
[19] = MRT in mouse at 10 mg/kg, po; assay type: ADME, organism-based; conditions: in vivo
[20] = MRT in mouse at 50 mg/kg, po; assay type: ADME, organism-based; conditions: in vivo
[21] = MRT in mouse at 100 mg/kg, po; assay type: ADME, organism-based; conditions: in vivo
Mus musculus [22] = assay: Ratio of Cmax in mouse at 2.5 mg/kg, po to Cmax in mouse at 50 mg/kg, po; assay type: ADME, organism-based; conditions: in vivo
Mus musculus [23] = assay: Ratio of AUC (0 to infinity) in mouse at 2.5 mg/kg, po to Cmax in mouse at 10 mg/kg, po; assay type: ADME, organism-based; conditions: in vivo
Mus musculus [24] = assay: Ratio of AUC (0 to infinity) in mouse at 2.5 mg/kg, po to Cmax in mouse at 50 mg/kg, po; assay type: ADME, organism-based; conditions: in vivo
Mus musculus [25] = assay: Toxicity in J:Nu mouse assessed as induction of adverse effects at 10 to 120 mg/kg, po qd for 13 days; assay type: organism-based; conditions: in vivo, 312 h
Summary of the method: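 Oral once-daily dosing of J:Nu female mice (N = 4 per group) at 10, 30 and 60 mg/kg for 7 days. The 30 and 60 mg/kg groups were escalated to 90 and 120 mg/kg on days 8–13. Clinical signs and body weights were recorded every day.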

Mus musculus [26] = assay: Toxicity in J:Nu mouse assessed as induction of changes in critical clinical parameters at 30 mg/kg, po qd for 7 days followed by 90 mg/kg, po qd for 5 days from day 8 to 13; assay type: organism-based; conditions: in vivo
Summary of the method: (§1)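 In J:Nu female mice (N = 4 per group), dosing was oral once daily at 30 or 60 mg/kg in 5% NMP/10% PEG-400/15% Solutol/70% D5W for 7 days. Doses were then raised to 90 or 120 mg/kg respectively on days 8–13. Clinical signs and body weights were recorded daily. Gross pathology, with spleen and liver weights, was done 48 h after the last dose.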

Mus musculus [27] = assay: Toxicity in J:Nu mouse assessed as changes in organ weight at 60 mg/kg, po qd for 7 days followed by 120 mg/kg, po qd for 5 days from day 8 to 13 measured 48 hrs after post last dose by pathology analysis; assay type: organism-based; conditions: in vivo; summary of the method: as §1
Mus musculus [28] = assay: Toxicity in J:Nu mouse assessed as organ damage at 30 mg/kg, po qd for 7 days followed by 90 mg/kg, po qd for 5 days from day 8 to 13 measured 48 hrs after post last dose by pathology analysis; assay type: organism-based; conditions: in vivo; summary of the method: as §1
[29] = Plasma concentration (7 hrs) in J:Nu mouse at 30 mg/kg, po qd for 7 days measured on day 1; assay type: ADME, organism-based
Summary of the method: (§2)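 J:Nu female mice, N = 4 per group, dosed orally once daily at 10, 30 or 60 mg/kg in 5% NMP, 10% PEG-400, 15% Solutol, 70% D5W. Blood was sampled every other day, alternating Cmax and predose draws. Plasma concentration was taken 7 h after dosing.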

[30] = Plasma concentration (7 hrs) in J:Nu mouse at 10 mg/kg, po qd for 7 days measured on day 5; assay type: ADME, organism-based; summary of the method: as §2
[31] = Plasma concentration (7 hrs) in J:Nu mouse at 30 mg/kg, po qd for 7 days measured on day 5; assay type: ADME, organism-based; summary of the method: as §2
[32] = Plasma concentration (7 hrs) in J:Nu mouse at 60 mg/kg, po qd for 7 days measured on day 5; assay type: ADME, organism-based; summary of the method: as §2
[33] = Cmax in J:Nu mouse plasma at 30 mg/kg, po qd for 7 days followed by 90 mg/kg, po qd for 5 days from day 8 to 13; assay type: ADME, organism-based; parameters: dose 30 mg/kg, route oral
Summary of the method: (§3)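 J:Nu female mice, N = 4 per group, dosed orally once daily at 10, 30 or 60 mpk in 5% NMP, 10% PEG-400, 15% Solutol, 70% D5W. The 30 and 60 mpk groups were raised to 90 and 120 mpk from day 8 to 13.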

[34] = Cmax in J:Nu mouse plasma at 60 mg/kg, po qd for 7 days followed by 120 mg/kg, po qd for 5 days from day 8 to 13; assay type: ADME, organism-based; parameters: dose 60 mg/kg, route oral; summary of the method: as §3
[35] = Dose normalized Cmax in J:Nu mouse plasma at 10 mg/kg, po qd for 7 days; assay type: ADME, organism-based; conditions: in vivo, 168 h; summary of the method: as §3
[36] = Dose normalized Cmax in J:Nu mouse plasma at 30 mg/kg, po qd for 7 days followed by 90 mg/kg, po qd for 5 days from day 8 to 13; assay type: ADME, organism-based; conditions: in vivo; summary of the method: as §3
[37] = AUC (0 to infinity) in J:Nu mouse plasma at 10 mg/kg, po qd for 7 days; assay type: ADME, organism-based; parameters: dose 10 mg/kg, route oral, time infinity; summary of the method: as §3
[38] = AUC (0 to infinity) in J:Nu mouse plasma at 60 mg/kg, po qd for 7 days followed by 120 mg/kg, po qd for 5 days from day 8 to 13; assay type: ADME, organism-based; parameters: dose 60 mg/kg, route oral, time infinity; summary of the method: as §3
[39] = Dose normalized AUC (0 to infinity) in J:Nu mouse plasma at 10 mg/kg, po qd for 7 days; assay type: ADME, organism-based; conditions: in vivo, 168 h; summary of the method: as §3
[40] = Dose normalized AUC (0 to infinity) in J:Nu mouse plasma at 60 mg/kg, po qd for 7 days followed by 120 mg/kg, po qd for 5 days from day 8 to 13; assay type: ADME, organism-based; conditions: in vivo; summary of the method: as §3

## Cc1nn(-c2nc(-c3ccc(Cl)c(Cl)c3)c(SC(C)C)s2)c(C(=O)O)c1-c1cc(Cl)cc(Cl)c1
Jurkat
  IC50: 500 nM
Daudi
  IC50: 380 nM
[1]
  IC50: 290 nM
HCT-116 [2]
  IC50: 600 nM
A2780
  IC50: 290 nM
[3]
  IC50: 1570 nM
MIA PaCa-2
  IC50: 320 nM
MCF7
  IC50: 260 nM
MCF-10A
  IC50: 35000 nM
B cell
  IC50: > 40000 nM
HCT-116 [4]
  Activity: Active
[5]
  solubility kinetic: 40.2 µM (≈ 23 µg/mL)
[6]
  fraction unbound: 0.027
[7]
  bioavailability: 48.4%
[8]
  C0: 3.19 µg/mL
[9]
  clearance: 0.8 mL/min/kg
[10]
  Vd: 0.444 L/kg
[11]
  Cmax: 1.32 µg/mL
[12]
  Cmax: 138 µg/mL
[13]
  Cmax: 131 µg/mL
[14]
  AUC(0-inf): 25.8 µg·h/mL
[15]
  AUC(0-inf): 257 µg·h/mL
[16]
  AUC(0-inf): 2250 µg·h/mL
[17]
  AUC(0-inf): 2120 µg·h/mL
[18]
  MRT: 15.1 h
[19]
  MRT: 10.1 h
[20]
  MRT: 9.3 h
[21]
  MRT: 14.3 h
Mus musculus [22]
  Ratio: 8.8
Mus musculus [23]
  Ratio: 10
Mus musculus [24]
  Ratio: 8.7
Mus musculus [25]
  Activity: Non-Toxic
Mus musculus [26]
  Activity: Non-Toxic
Mus musculus [27]
  Activity: Non-Toxic
Mus musculus [28]
  Activity: Non-Toxic
[29]
  concentration at 7 h: 63.6 µg/mL
[30]
  concentration at 7 h: 18.2 µg/mL
[31]
  concentration at 7 h: 57.3 µg/mL
[32]
  concentration at 7 h: 79.8 µg/mL
[33]
  Cmax: 134 µg/mL
[34]
  Cmax: 128 µg/mL
[35]
  Cmax/dose: 2.8979 µg/mL
[36]
  Cmax/dose: 1.4943 µg/mL
[37]
  AUC(0-inf): 330 µg·h/mL
[38]
  AUC(0-inf): 1540 µg·h/mL
[39]
  AUC/dose: 33000 ng·kg·h/mL/mg
[40]
  AUC/dose: 12800 ng·kg·h/mL/mg
